Laboratory results as given in ChEMBL document CHEMBL5058577, “EUbOPEN Chemogenomics Library 2 (Multiplex)” (2022).

Tested on: U2OS
Assay: Multiplex assay against U2OS
Assay type: toxicity, cell-based
Conditions: human
In short: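 Live cells carried four stains from seeding: Hoechst33342, BioTracker Green Microtubule Cytoskeleton Dye, MitoTracker Red and Annexin V Alexa Fluor 680. They were imaged on a CQ1 microscope at 37°C and 5% CO2 after compound addition. Using CellPathfinder machine-learning gating, cells were split into Hoechst high-intensity objects or normal cells, normal cells into healthy, pyknosed or fragmented nuclei, and pyknosed cells into mitotic or apoptotic; tubulin, mitochondrial-mass and membrane-permeability phenotypes are per cents of healthy-nucleus cells.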

[1] = 12 h, 1 µM, compound concentration 1 uM, replicate 1
[2] = 12 h, 1 µM, compound concentration 1 uM, replicate 2
[3] = 12 h, 10 µM, compound concentration 10 uM, replicate 1
[4] = 12 h, 10 µM, compound concentration 10 uM, replicate 2
[5] = 24 h, 1 µM, compound concentration 1 uM, replicate 1
[6] = 24 h, 1 µM, compound concentration 1 uM, replicate 2
[7] = 24 h, 10 µM, compound concentration 10 uM, replicate 1
[8] = 24 h, 10 µM, compound concentration 10 uM, replicate 2
[9] = 48 h, 1 µM, compound concentration 1 uM, replicate 1
[10] = 48 h, 1 µM, compound concentration 1 uM, replicate 2
[11] = 48 h, 10 µM, compound concentration 10 uM, replicate 1
[12] = 48 h, 10 µM, compound concentration 10 uM, replicate 2

Question: Which “Population Apoptotic (%)” value [1] does the source give for `C[C@@H]1C[C@H]2[C@@H]3CCC4=CC(=O)C=C[C@]4(C)[C@@]3(F)[C@@H](O)C[C@]2(C)[C@@]1(O)C(=O)CO` [DEXAMETHASONE] here?
Answer: The value was 77%.

Question: What about the “Population Fragmented Nuclei (%)” value [1] of the same compound?
Answer: Its value is 21%.

Question: What about the “Population Healthy Nuclei (%)” value [1] of the same compound?
Answer: The value was 70%.

Question: And the “Population Hoechst High Intensity Objects (%)” value [1]?
Answer: Its value is 2%.

Question: What about the “Population Membrane Permeable-Phenotype (%)” value [1] of the same compound?
Answer: Its value is 2%.

Question: What about the “Population Mitochondria Different-Phenotype (%)” value [1] of the same compound?
Answer: The value was 0%.

Question: And the “Population Mitotic Cells (%)” value [1]?
Answer: Its value is 22%.

Question: What about the “Population Normal (%)” value [1] of the same compound?
Answer: Its value is 97%.

Question: What about the “Population Pyknosed Nuclei (%)” value [1] of the same compound?
Answer: The value was 7%.

Question: What about the “Population Tubulin-Different-Phenotype (%)” value [1] of the same compound?
Answer: Its value is 1%.

Question: And the “Total Cell Count” value [1]?
Answer: The value was 238.

Question: And the “Population Apoptotic (%)” value [2]?
Answer: Its value is 80%.

Question: What about the “Population Fragmented Nuclei (%)” value [2] of the same compound?
Answer: The value was 20%.

Question: And the “Population Healthy Nuclei (%)” value [2]?
Answer: Its value is 75%.

Question: What about the “Population Hoechst High Intensity Objects (%)” value [2] of the same compound?
Answer: Its value is 0%.

Question: And the “Population Membrane Permeable-Phenotype (%)” value [2]?
Answer: The value was 4%.

Question: And the “Population Mitochondria Different-Phenotype (%)” value [2]?
Answer: The value was 1%.

Question: And the “Population Mitotic Cells (%)” value [2]?
Answer: The value was 20%.

Question: What about the “Population Normal (%)” value [2] of the same compound?
Answer: The value was 99%.

Question: What about the “Population Pyknosed Nuclei (%)” value [2] of the same compound?
Answer: Its value is 4%.

Question: And the “Population Tubulin-Different-Phenotype (%)” value [2]?
Answer: Its value is 3%.

Question: And the “Total Cell Count” value [2]?
Answer: The value was 124.

Question: And the “Population Apoptotic (%)” value [3]?
Answer: The value was 80%.

Question: What about the “Population Fragmented Nuclei (%)” value [3] of the same compound?
Answer: Its value is 20%.

Question: What about the “Population Healthy Nuclei (%)” value [3] of the same compound?
Answer: The value was 69%.

Question: What about the “Population Hoechst High Intensity Objects (%)” value [3] of the same compound?
Answer: The value was 2%.

Question: What about the “Population Membrane Permeable-Phenotype (%)” value [3] of the same compound?
Answer: The value was 6%.

Question: What about the “Population Mitochondria Different-Phenotype (%)” value [3] of the same compound?
Answer: The value was 1%.

Question: What about the “Population Mitotic Cells (%)” value [3] of the same compound?
Answer: The value was 19%.

Question: And the “Population Normal (%)” value [3]?
Answer: Its value is 97%.

Question: What about the “Population Pyknosed Nuclei (%)” value [3] of the same compound?
Answer: The value was 9%.

Question: And the “Population Tubulin-Different-Phenotype (%)” value [3]?
Answer: The value was 2%.

Question: And the “Total Cell Count” value [3]?
Answer: Its value is 319.

Question: What about the “Population Apoptotic (%)” value [4] of the same compound?
Answer: Its value is 84%.

Question: What about the “Population Fragmented Nuclei (%)” value [4] of the same compound?
Answer: The value was 16%.

Question: And the “Population Healthy Nuclei (%)” value [4]?
Answer: Its value is 76%.

Question: What about the “Population Hoechst High Intensity Objects (%)” value [4] of the same compound?
Answer: The value was 0%.

Question: What about the “Population Membrane Permeable-Phenotype (%)” value [4] of the same compound?
Answer: Its value is 7%.

Question: What about the “Population Mitochondria Different-Phenotype (%)” value [4] of the same compound?
Answer: Its value is 2%.

Question: And the “Population Mitotic Cells (%)” value [4]?
Answer: Its value is 15%.

Question: And the “Population Normal (%)” value [4]?
Answer: Its value is 100%.

Question: What about the “Population Pyknosed Nuclei (%)” value [4] of the same compound?
Answer: The value was 7%.

Question: What about the “Population Tubulin-Different-Phenotype (%)” value [4] of the same compound?
Answer: The value was 3%.

Question: And the “Population Apoptotic (%)” value [5]?
Answer: Its value is 96%.

Question: And the “Population Fragmented Nuclei (%)” value [5]?
Answer: Its value is 19%.

Question: What about the “Population Healthy Nuclei (%)” value [5] of the same compound?
Answer: Its value is 71%.

Question: And the “Population Hoechst High Intensity Objects (%)” value [5]?
Answer: The value was 2%.

Question: And the “Population Membrane Permeable-Phenotype (%)” value [5]?
Answer: The value was 4%.

Question: And the “Population Mitochondria Different-Phenotype (%)” value [5]?
Answer: The value was 2%.

Question: And the “Population Mitotic Cells (%)” value [5]?
Answer: Its value is 4%.

Question: And the “Population Normal (%)” value [5]?
Answer: The value was 97%.

Question: What about the “Population Pyknosed Nuclei (%)” value [5] of the same compound?
Answer: Its value is 8%.

Question: And the “Population Tubulin-Different-Phenotype (%)” value [5]?
Answer: Its value is 2%.

Question: And the “Total Cell Count” value [5]?
Answer: The value was 288.

Question: And the “Population Apoptotic (%)” value [6]?
Answer: The value was 90%.

Question: What about the “Population Fragmented Nuclei (%)” value [6] of the same compound?
Answer: Its value is 18%.

Question: And the “Population Healthy Nuclei (%)” value [6]?
Answer: Its value is 73%.

Question: What about the “Population Membrane Permeable-Phenotype (%)” value [6] of the same compound?
Answer: Its value is 6%.

Question: What about the “Population Mitochondria Different-Phenotype (%)” value [6] of the same compound?
Answer: The value was 0%.

Question: What about the “Population Mitotic Cells (%)” value [6] of the same compound?
Answer: The value was 9%.

Question: And the “Population Pyknosed Nuclei (%)” value [6]?
Answer: The value was 7%.

Question: What about the “Population Tubulin-Different-Phenotype (%)” value [6] of the same compound?
Answer: Its value is 4%.

Question: What about the “Population Apoptotic (%)” value [7] of the same compound?
Answer: Its value is 82%.

Question: And the “Population Fragmented Nuclei (%)” value [7]?
Answer: Its value is 17%.

Question: And the “Population Healthy Nuclei (%)” value [7]?
Answer: The value was 74%.

Question: What about the “Population Hoechst High Intensity Objects (%)” value [7] of the same compound?
Answer: The value was 1%.

Question: What about the “Population Membrane Permeable-Phenotype (%)” value [7] of the same compound?
Answer: The value was 6%.

Question: And the “Population Mitochondria Different-Phenotype (%)” value [7]?
Answer: The value was 0%.

Question: What about the “Population Mitotic Cells (%)” value [7] of the same compound?
Answer: Its value is 17%.

Question: And the “Population Normal (%)” value [7]?
Answer: The value was 98%.

Question: What about the “Population Pyknosed Nuclei (%)” value [7] of the same compound?
Answer: The value was 7%.

Question: And the “Population Tubulin-Different-Phenotype (%)” value [7]?
Answer: The value was 2%.

Question: And the “Total Cell Count” value [7]?
Answer: The value was 378.

Question: And the “Population Apoptotic (%)” value [8]?
Answer: Its value is 75%.

Question: What about the “Population Fragmented Nuclei (%)” value [8] of the same compound?
Answer: The value was 14%.

Question: What about the “Population Healthy Nuclei (%)” value [8] of the same compound?
Answer: Its value is 79%.

Question: And the “Population Hoechst High Intensity Objects (%)” value [8]?
Answer: The value was 0%.

Question: And the “Population Mitochondria Different-Phenotype (%)” value [8]?
Answer: The value was 2%.

Question: What about the “Population Mitotic Cells (%)” value [8] of the same compound?
Answer: Its value is 25%.

Question: What about the “Population Normal (%)” value [8] of the same compound?
Answer: Its value is 99%.

Question: And the “Population Pyknosed Nuclei (%)” value [8]?
Answer: Its value is 5%.

Question: What about the “Total Cell Count” value [8] of the same compound?
Answer: Its value is 219.

Question: And the “Population Apoptotic (%)” value [9]?
Answer: Its value is 84%.

Question: And the “Population Fragmented Nuclei (%)” value [9]?
Answer: Its value is 20%.

Question: And the “Population Healthy Nuclei (%)” value [9]?
Answer: The value was 72%.

Question: And the “Population Hoechst High Intensity Objects (%)” value [9]?
Answer: Its value is 1%.

Question: What about the “Population Membrane Permeable-Phenotype (%)” value [9] of the same compound?
Answer: Its value is 1%.

Question: And the “Population Mitochondria Different-Phenotype (%)” value [9]?
Answer: Its value is 1%.

Question: What about the “Population Mitotic Cells (%)” value [9] of the same compound?
Answer: Its value is 16%.

Question: And the “Population Normal (%)” value [9]?
Answer: Its value is 98%.

Question: What about the “Population Pyknosed Nuclei (%)” value [9] of the same compound?
Answer: The value was 6%.

Question: And the “Population Tubulin-Different-Phenotype (%)” value [9]?
Answer: The value was 0%.

Question: What about the “Total Cell Count” value [9] of the same compound?
Answer: The value was 391.

Question: And the “Population Apoptotic (%)” value [10]?
Answer: The value was 71%.

Question: What about the “Population Fragmented Nuclei (%)” value [10] of the same compound?
Answer: Its value is 17%.

Question: And the “Population Healthy Nuclei (%)” value [10]?
Answer: Its value is 74%.

Question: And the “Population Hoechst High Intensity Objects (%)” value [10]?
Answer: Its value is 2%.

Question: And the “Population Membrane Permeable-Phenotype (%)” value [10]?
Answer: Its value is 3%.

Question: What about the “Population Mitochondria Different-Phenotype (%)” value [10] of the same compound?
Answer: Its value is 3%.

Question: What about the “Population Mitotic Cells (%)” value [10] of the same compound?
Answer: The value was 28%.

Question: What about the “Population Normal (%)” value [10] of the same compound?
Answer: Its value is 97%.

Question: And the “Population Pyknosed Nuclei (%)” value [10]?
Answer: The value was 7%.

Question: What about the “Population Tubulin-Different-Phenotype (%)” value [10] of the same compound?
Answer: Its value is 4%.

Question: What about the “Total Cell Count” value [10] of the same compound?
Answer: Its value is 186.

Question: And the “Population Apoptotic (%)” value [11]?
Answer: Its value is 92%.

Question: And the “Population Fragmented Nuclei (%)” value [11]?
Answer: The value was 14%.

Question: And the “Population Healthy Nuclei (%)” value [11]?
Answer: The value was 77%.

Question: What about the “Population Hoechst High Intensity Objects (%)” value [11] of the same compound?
Answer: Its value is 2%.

Question: And the “Population Membrane Permeable-Phenotype (%)” value [11]?
Answer: Its value is 4%.

Question: What about the “Population Mitochondria Different-Phenotype (%)” value [11] of the same compound?
Answer: Its value is 1%.

Question: What about the “Population Mitotic Cells (%)” value [11] of the same compound?
Answer: The value was 7%.

Question: What about the “Population Normal (%)” value [11] of the same compound?
Answer: Its value is 97%.

Question: And the “Population Pyknosed Nuclei (%)” value [11]?
Answer: Its value is 8%.

Question: And the “Population Tubulin-Different-Phenotype (%)” value [11]?
Answer: Its value is 1%.

Question: What about the “Total Cell Count” value [11] of the same compound?
Answer: The value was 497.

Question: And the “Population Apoptotic (%)” value [12]?
Answer: The value was 86%.

Question: What about the “Population Fragmented Nuclei (%)” value [12] of the same compound?
Answer: Its value is 16%.

Question: And the “Population Healthy Nuclei (%)” value [12]?
Answer: Its value is 76%.

Question: What about the “Population Membrane Permeable-Phenotype (%)” value [12] of the same compound?
Answer: Its value is 5%.

Question: And the “Population Mitochondria Different-Phenotype (%)” value [12]?
Answer: The value was 0%.

Question: And the “Population Mitotic Cells (%)” value [12]?
Answer: Its value is 13%.

Question: What about the “Population Pyknosed Nuclei (%)” value [12] of the same compound?
Answer: The value was 7%.

Question: What about the “Total Cell Count” value [12] of the same compound?
Answer: Its value is 294.
